According to ChEMBL document CHEMBL1121475, “Inhibitors of indoleethylamine N-methyltransferase. Derivatives of 3-methyl-2-thiazolidinimine. In vitro, in vivo, and metabolic studies” (J Med Chem, 1980):

Key:
[1] = molecular target: Indolethylamine N-methyltransferase (Homo sapiens) (UniProt O95050); experiment: In vitro evaluation of Indoleethylamine-N-methyltransferase in human lung preparations for the ability to inhibit conversion of N-methyltryptamine (NMT) to N,N-dimethyltryptamine (DMT) at dose 2.5 ug/mL; format: tissue-based
How it was run: (§1)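 Human lung INMT was taken from the 50000g supernatant, cut with 40-60% ammonium sulfate, dialysed and purified on Sephadex G-150. The reaction contained 0.007 M N-methyltryptamine stock, S-[methyl-14C]adenosylmethionine and potassium phosphate, pH 7.9, in 0.105 mL, run 90 min at 37 °C. It was stopped with borate at pH 10. [14C]DMT was extracted into isoamyl alcohol and counted by scintillation.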

[2] = (§2) Dose that causes approximately 50% lethality in mice, when given intravenously; format: ADME, organism-based; conditions: mouse, in vivo, iv
[3] = (§3) Dose that causes approximately 50% lethality in mice, when given perorally; format: ADME, organism-based; conditions: mouse, in vivo, po
How it was run: (§4)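 Mice in groups of one to three were dosed orally. Deaths were scored on day 7 after dosing, and the LD50 was obtained by graphical interpolation.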

[4] = molecular target: Indolethylamine N-methyltransferase (Homo sapiens) (UniProt O95050); experiment: In vitro evaluation of Indoleethylamine-N-methyltransferase in human lung preparations for the ability to inhibit conversion of N-methyltryptamine (NMT) to N,N-dimethyltryptamine (DMT) at dose 25 ug/mL; format: tissue-based; how it was run: as §1
[5] = system: Indolethylamine N-methyltransferase (Oryctolagus cuniculus); experiment: In vivo evaluation of specific activity against rabbit lung Indoleethylamine-N-methyltransferase at oral dose of 25 mg/kg
[6] = system: Indolethylamine N-methyltransferase (Oryctolagus cuniculus); experiment: Compound tested for inhibitory activity against rabbit lung Indoleethylamine-N-methyltransferase at oral dose 25 mg/kg *(p<0.026)
[7] = system: Indolethylamine N-methyltransferase (Oryctolagus cuniculus); experiment: Compound tested for inhibitory activity against rabbit lung Indoleethylamine-N-methyltransferase at intravenous dose 4 mg/kg *(p<0.027)
[8] = system: Indolethylamine N-methyltransferase (Oryctolagus cuniculus); experiment: Compound tested for inhibitory activity against rabbit lung Indoleethylamine-N-methyltransferase at intravenous dose 4 mg/kg *(p<0.008
[9] = system: Indolethylamine N-methyltransferase (Oryctolagus cuniculus); experiment: Compound tested for inhibitory activity against rabbit lung Indoleethylamine-N-methyltransferase at oral dose 25 mg/kg
[10] = Dose that causes approximately 50% lethality in mice, when given intraperitoneally; format: ADME, organism-based; conditions: mouse, in vivo, ip
[11] = system: Indolethylamine N-methyltransferase (Oryctolagus cuniculus); experiment: In vivo evaluation of specific activity against rabbit lung Indoleethylamine-N-methyltransferase at intravenous dose of 4 mg/kg
[12] = system: Indolethylamine N-methyltransferase (Oryctolagus cuniculus); experiment: Compound tested for specific activity against rabbit lung Indoleethylamine-N-methyltransferase at intravenous dose of 10 mg/kg
[13] = system: Indolethylamine N-methyltransferase (Oryctolagus cuniculus); experiment: Compound tested for specific activity against rabbit lung Indoleethylamine-N-methyltransferase at oral dose of 20 mg/kg
[14] = system: Indolethylamine N-methyltransferase (Oryctolagus cuniculus); experiment: In vivo evaluation of inhibitory activity against rabbit lung Indoleethylamine-N-methyltransferase at intravenous dose 10 mg/kg *(p<0.02)
Oryctolagus cuniculus [15] = experiment: 25 mg/kg of [14C]- radiolabeled compound was perorally injected in rabbit, and radioactivity content in urine was estimated at 6-24 h; format: ADME, organism-based; conditions: in vivo, po
How it was run: (§5)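 Male New Zealand white rabbit (825 g) dosed by gavage at 25 mg/kg. The dosing solution was [14C]-labelled plus unlabelled drug in distilled water, 2 mg free base/mL, specific activity 1183 dpm/μg. Urine collected at 6, 24, 48 and 72 h and feces at 24, 48 and 72 h. Radioactivity is expressed as % of administered dose.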

Oryctolagus cuniculus [16] = experiment: 10 mg/kg of [14C]- radiolabeled compound was intravenously […] injected in rabbit, and radioactivity content in feces was estimated at 48-72 h; format: ADME, organism-based; conditions: in vivo, iv
How it was run: (§6)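 Male New Zealand white rabbit (825 g), [14C]-labelled drug given intravenously at 10 mg/kg. Urine collected at 6, 24, 48 and 72 h and feces at 24, 48 and 72 h post-dose. Radioactivity is counted and expressed as % of administered dose.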

Oryctolagus cuniculus [17] = experiment: 25 mg/kg of [14C]- radiolabeled compound was perorally injected in rabbit, and radioactivity content in urine was estimated at 24-48 h; format: ADME, organism-based; conditions: in vivo, po; how it was run: as §5
Oryctolagus cuniculus [18] = experiment: 10 mg/kg of [14C]- radiolabeled compound was intravenously injected in rabbit, and radioactivity content in urine was estimated at 48-72 h; format: ADME, organism-based; conditions: in vivo, iv; how it was run: as §6
Oryctolagus cuniculus [19] = experiment: 25 mg/kg of [14C]- radiolabeled compound was perorally injected in rabbit, and radioactivity content in urine was estimated at 0-6 h; format: ADME, organism-based; conditions: in vivo, po; how it was run: as §5
Oryctolagus cuniculus [20] = experiment: 10 mg/kg of [14C]- radiolabeled compound was intravenously […] injected in rabbit, and radioactivity content in feces was estimated at 24-48 h; format: ADME, organism-based; conditions: in vivo, iv; how it was run: as §6
Mus musculus [21] = species on record: Mus musculus; experiment: as §3; format: functional; conditions: po; how it was run: as §4
Oryctolagus cuniculus [22] = experiment: 10 mg/kg of [14C]- radiolabeled compound was intravenously injected in rabbit, and radioactivity content in urine was estimated (total); format: ADME, organism-based; conditions: in vivo, iv; how it was run: as §6
Oryctolagus cuniculus [23] = experiment: 25 mg/kg of [14C]- radiolabeled compound was orally (gavage) injected in rabbit, and radioactivity content in feces was estimated at 48-72 h; format: ADME, organism-based; conditions: in vivo, po; how it was run: as §5
Oryctolagus cuniculus [24] = experiment: 25 mg/kg of [14C]- radiolabeled compound was orally (gavage) injected in rabbit, and radioactivity content in feces was estimated at 24-48 h; format: ADME, organism-based; conditions: in vivo, po; how it was run: as §5
Oryctolagus cuniculus [25] = experiment: 10 mg/kg of [14C]- radiolabeled compound was intravenously injected in rabbit, and radioactivity content in urine was estimated at 6-24 h; format: ADME, organism-based; conditions: in vivo, iv; how it was run: as §6
Oryctolagus cuniculus [26] = experiment: 10 mg/kg of [14C]- radiolabeled compound was intravenously […] injected in rabbit, and radioactivity content in feces was estimated (total); format: ADME, organism-based; conditions: in vivo, iv; how it was run: as §6
Oryctolagus cuniculus [27] = experiment: 25 mg/kg of [14C]- radiolabeled compound was orally (gavage) injected in rabbit, and radioactivity content in feces was estimated at 0-24 h; format: ADME, organism-based; conditions: in vivo, po; how it was run: as §5
Oryctolagus cuniculus [28] = experiment: 25 mg/kg of [14C]- radiolabeled compound was perorally injected in rabbit, and radioactivity content in urine was estimated at 48-72 h; format: ADME, organism-based; conditions: in vivo, po; how it was run: as §5
Mus musculus [29] = experiment: as §2; format: functional; conditions: iv
Oryctolagus cuniculus [30] = experiment: 10 mg/kg of [14C]- radiolabeled compound was intravenously injected in rabbit, and radioactivity content in urine was estimated at 24-48 h; format: ADME, organism-based; conditions: in vivo, iv; how it was run: as §6
Oryctolagus cuniculus [31] = experiment: 10 mg/kg of [14C]- radiolabeled compound was intravenously injected in rabbit, and radioactivity content in urine was estimated at 0-6 h; format: ADME, organism-based; conditions: in vivo, iv; how it was run: as §6
Oryctolagus cuniculus [32] = experiment: 25 mg/kg of [14C]- radiolabeled compound was perorally injected in rabbit, and radioactivity content in urine was estimated (total); format: ADME, organism-based; conditions: in vivo, po; how it was run: as §5
Oryctolagus cuniculus [33] = experiment: 10 mg/kg of [14C]- radiolabeled compound was intravenously […] injected in rabbit, and radioactivity content in feces was estimated at 0-24 h; format: ADME, organism-based; conditions: in vivo, iv; how it was run: as §6
Oryctolagus cuniculus [34] = experiment: 25 mg/kg of [14C]- radiolabeled compound was orally (gavage) injected in rabbit, and radioactivity content in feces was estimated (total); format: ADME, organism-based; conditions: in vivo, po; how it was run: as §5
[35] = system: Indolethylamine N-methyltransferase (Oryctolagus cuniculus); experiment: Compound tested for inhibitory activity against rabbit lung Indoleethylamine-N-methyltransferase at 4 mg/kg intravenously
[36] = system: Indolethylamine N-methyltransferase (Oryctolagus cuniculus); experiment: In vivo evaluation of specific activity against rabbit lung Indoleethylamine-N-methyltransferase at intravenous dose of 4 mg/kgmade acidic to pH 2 with dil. HCl

Chain of Indolethylamine N-methyltransferase (Homo sapiens) (O95050 whole entry): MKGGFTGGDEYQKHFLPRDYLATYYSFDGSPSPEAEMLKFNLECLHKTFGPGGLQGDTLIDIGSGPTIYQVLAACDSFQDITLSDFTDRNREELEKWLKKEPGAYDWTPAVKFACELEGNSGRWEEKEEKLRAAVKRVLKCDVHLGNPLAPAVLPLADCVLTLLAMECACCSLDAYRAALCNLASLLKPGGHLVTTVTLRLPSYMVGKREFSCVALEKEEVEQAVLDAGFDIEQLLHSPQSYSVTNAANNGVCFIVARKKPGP

Work on `CN1CCS/C1=N\C(=O)CN` yielded an inhibition [1] of 11%, an LD50 [2] of 549 mg/kg and an LD50 [3] of 4670 mg/kg. It also gave an inhibition [4] of 54%.
`CN1CCS/C1=N\C(=O)c1cccnc1` showed an inhibition [1] of 0%, a Specific activity [5] of 18400 dpm and an LD50 [2] of 279 mg/kg. For the same molecule, the inhibition [6] was 76.2%, the LD50 [3] was 570 mg/kg and the inhibition [7] was 37.8%. For the same molecule, the inhibition [4] was 5%.
`CC(=O)NC(Cc1ccccc1)C(=O)/N=C1\SCCN1C` (configuration not stated) gave an inhibition [1] of 8%, an inhibition [8] of 28.9% and a Specific activity [5] of 24100 dpm. For the same molecule, the inhibition [9] was 69%, the LD50 [3] was 173 mg/kg and the LD50 [10] was over 2000 mg/kg. For the same molecule, the inhibition [4] was 23% and the Specific activity [11] was 60000 dpm.
Molecule `CCNC(=O)/N=C1\SCCN1C` has an LD50 [2] of 1110 mg/kg, an LD50 [3] of 203 mg/kg and an inhibition [4] of 0%.
In the case of `CN1CCS/C1=N\C(=O)CCC(=O)O`, the Specific activity [12] is reported as 36100 dpm, the inhibition [12] is reported as 35.8% and the LD50 [2] is reported as 1280 mg/kg. It also gave a Specific activity [13] of 34000 dpm, an inhibition [13] of 11.4% and an LD50 [3] of over 8 mg/kg. It also gave an inhibition [4] of 20%.
For `CN1CCS/C1=N\C(=O)/N=C1\SCCN1C`, the Specific activity [5] was 61200 dpm, the inhibition [9] was 31.9% and the LD50 [3] was 2000 mg/kg. The LD50 [10] was 1140 mg/kg and the inhibition [4] was 0%.
`CN1CCS/C1=N\S(=O)(=O)[O-].[Na+]` showed an LD50 [2] of over 2.5 mg/kg and an LD50 [3] of over 5 mg/kg.
`CC(=O)N[C@@H](Cc1ccccc1)C(=O)/N=C1\SCCN1C` gave an inhibition [14] of 84.7%.
For `CN1CCSC1=N`, the Dose excreted (Oryctolagus cuniculus [15]) was 38.8%, the Dose excreted (Oryctolagus cuniculus [16]) was 0.3% and the Dose excreted (Oryctolagus cuniculus [17]) was 2.9%. It also gave a Dose excreted (Oryctolagus cuniculus [18]) of 3.3%, a Dose excreted (Oryctolagus cuniculus [19]) of 46.4% and a Dose excreted (Oryctolagus cuniculus [20]) of 0.9%. The LD50 (Mus musculus [21]) was 432 mg/kg, the Dose excreted (Oryctolagus cuniculus [22]) was 82.8% and the Dose excreted (Oryctolagus cuniculus [23]) was 0.1%. It also gave a Dose excreted (Oryctolagus cuniculus [24]) of 0.6%, a Dose excreted (Oryctolagus cuniculus [25]) of 27.7% and a Dose excreted (Oryctolagus cuniculus [26]) of 4.3%. For the same molecule, the Dose excreted (Oryctolagus cuniculus [27]) was 3.2%, the Dose excreted (Oryctolagus cuniculus [28]) was 1.6% and the LD50 (Mus musculus [29]) was 118 mg/kg. The Dose excreted (Oryctolagus cuniculus [30]) was 5.3%, the Dose excreted (Oryctolagus cuniculus [31]) was 46.5% and the Dose excreted (Oryctolagus cuniculus [32]) was 89.7%. The Dose excreted (Oryctolagus cuniculus [33]) was 3.1% and the Dose excreted (Oryctolagus cuniculus [34]) was 3.9%.
With `CC(=O)CC(=O)/N=C1\SCCN1C` the inhibition [1] was 24% and the inhibition [4] was 51%.
`CN1CCS/C1=N\CNC(=O)c1ccccc1` showed an LD50 [2] of 122 mg/kg and an LD50 [3] of 534 mg/kg.
`CN1CCS/C1=N\C(=O)OC(C)(C)C` showed an LD50 [2] of 68 mg/kg, an LD50 [3] of 306 mg/kg and an inhibition [4] of 6%.
In the case of `CC(=O)NCC(=O)/N=C1\SCCN1C`, the inhibition [1] is reported as 24%, the inhibition [35] is reported as 60.6% and the Specific activity [5] is reported as 11600 dpm. The LD50 [2] was 408 mg/kg, the Specific activity [36] was 33200 dpm and the inhibition [9] was 84.9%. It also gave an LD50 [3] of 936 mg/kg and an inhibition [4] of 51%.
